Active and inactive are the calls of the source. The rule behind the calls is not given here.
What was measured:
[1] = test system: Quadruplex DNA; test: Binding affinity to G4 quadruplex DNA in human U87 cells assessed as decrease in fluorescence intensity at 5 uM in presence of 5 to 20 uM BRACO19 by DAPI staining based confocal laser microscopic analysis; type: cell-based
Summary of the method: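 Live U87 cells stained with ligand (5 μM) plus DAPI, with BRACO19 added at 0, 5, 10, 15 or 20 μM. Confocal imaging with excitation at 488 or 571 nm for the ligand and 402 nm for DAPI; nuclear spot fluorescence intensity scored.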

[2] = test system: Quadruplex DNA [UNDEFINED MUTATION]; test: Effect on confirmation of telomeric Htg24 G-quadruplex DNA T6G mutant (unknown origin) assessed as hybrid topology at 5 uM at pH 7.4 by circular dichroism analysis; type: nucleic-acid assay; details: Homo sapiens
Summary of the method: (§1)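 CD spectra recorded on G4-DNA and ligand, each at 5 μM, in 10 mM Tris-HCl, pH 7.4, with 60 mM KCl. Scan range 220–340 nm in a 1 mm quartz cuvette, 1 nm bandwidth and step, 0.5 s/point. Each spectrum is the average of three scans.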

[3] = test system: Quadruplex DNA; test: Binding affinity to telomeric Htg24 G-quadruplex DNA (unknown origin) at pH 7.4 by fluorescence titration analysis; type: nucleic-acid assay
[4] = test system: Quadruplex DNA; test: Binding affinity to telomeric Htg24 G-quadruplex DNA (unknown origin) assessed as emission wavelength at 480 to 483 nm at pH 7.4 by spectrophotometric method; type: nucleic-acid assay
[5] = test system: Quadruplex DNA [UNDEFINED MUTATION]; test: Binding affinity to telomeric Htg24 G-quadruplex DNA G17A mutant (unknown origin) assessed as negative fluorescence signal at 5 uM under pH condition 7.4 by fluorescence titration analysis; type: nucleic-acid assay; details: Homo sapiens
Summary of the method: (§2)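 Ligand 5 μM mixed with wild-type or point-mutant Htg24 in Tris-HCl buffer with 60 mM KCl; signal change calculated as (F mutant − F wild type)/F wild type.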

[6] = test system: Quadruplex DNA [UNDEFINED MUTATION]; test: Binding affinity to telomeric Htg24 G-quadruplex DNA G22A mutant (unknown origin) assessed as negative fluorescence signal at 5 uM under pH condition 7.4 by fluorescence titration analysis; type: nucleic-acid assay; details: Homo sapiens
Summary of the method: (§3)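 Ligand held at 5 μM and mixed with each Htg24 point mutant in Tris-HCl buffer containing 60 mM KCl, pH 7.4. Fluorescence was read, and the signal change was computed as (F mutant − F wild type)/F wild type.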

[7] = test system: rRNA; test: Binding affinity to rRNA (unknown origin) assessed as equilibrium binding constant at 5 uM at 25 degreeC […]; type: nucleic-acid assay
Summary of the method: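 Fluorescence titration: ligand 5 μM in 10 mM Tris-HCl pH 7.4 with 60 mM KCl, nucleic acid added until saturation, 25 °C. Keq from nonlinear fit of F/F0 to an independent-site model.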

[8] = test system: PC-3; test: Antiproliferative activity against human PC-3 cells assessed as reduction in cell viability […] by MTT assay; type: functional, cell-based
[9] = Drug uptake in nucleolus of human U87 cells assessed as change in fluorescence signal at 5 uM for 30 mins co-stained with DAPI for 10 mins followed by treating with RNase and measured after 30 mins by confocal laser fluorescence microscopic analysis; type: ADME, subcellular; details: u-87mg atcc, 1.167 h, time 70 min
[10] = test system: Quadruplex DNA [UNDEFINED MUTATION]; test: Effect on confirmation of telomeric Htg24 G-quadruplex DNA T18G mutant (unknown origin) assessed as hybrid topology at 5 uM at pH 7.4 by circular dichroism analysis; type: nucleic-acid assay; details: Homo sapiens; summary of the method: as §1
[11] = biological target: Quadruplex DNA; test: Binding affinity to telomeric Htg22 G-quadruplex DNA (unknown origin) assessed as dissociation constant by isothermal titration calorimetric analysis; type: nucleic-acid assay
Summary of the method: (§4)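 ITC at 25 °C: DNA preannealed at 95 °C for 5 min, cooled and held at 4 °C overnight, in 25 mM KH2PO4, 60 mM KCl, pH 7.4, 0.5% DMSO. DNA 10 μM in cell, ligand 500 μM in syringe; 19 injections of 4 s, 150 s apart, 750 rpm stirring; blank heat subtracted before model fitting.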

[12] = test system: Quadruplex DNA; test: Binding affinity to G4 quadruplex DNA in human U87 cells assessed as increase in BG4-induced fluorescence signal at 5 uM incubated for 30 mins by immunofluorescence based confocal microscopic analysis; type: cell-based
Summary of the method: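 U87 cells fixed in 4% paraformaldehyde for 15 min, permeabilized with 0.1% Triton X-100 at 37 °C for 30 min, blocked with 5% goat serum for 3 h. BG4 antibody 3 h at 37 °C, then DyLight 405 anti-mouse IgG 3 h at 37 °C, then ligand 5 μM for 30 min. Confocal imaging for co-localization.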

[13] = test system: Quadruplex DNA [UNDEFINED MUTATION]; test: Binding affinity to telomeric Htg24 G-quadruplex DNA G17C mutant (unknown origin) assessed as negative fluorescence signal at 5 uM under pH condition 7.4 by fluorescence titration analysis; type: nucleic-acid assay; details: Homo sapiens; summary of the method: as §2
[14] = test system: Quadruplex DNA [UNDEFINED MUTATION]; test: Binding affinity to telomeric Htg24 G-quadruplex DNA G3T mutant (unknown origin) assessed as negative fluorescence signal at 5 uM under pH condition 7.4 by fluorescence titration analysis; type: nucleic-acid assay; details: Homo sapiens; summary of the method: as §3
[15] = test system: Quadruplex DNA; test: Binding affinity to telomeric Htg24 G-quadruplex DNA (unknown origin) assessed as stroke shift under at 480 to 483 nm at pH 7.4 by spectrophotometric method
[16] = test system: Quadruplex DNA [UNDEFINED MUTATION]; test: Effect on confirmation of telomeric Htg24 G-quadruplex DNA T19G mutant (unknown origin) assessed as hybrid topology at 5 uM at pH 7.4 by circular dichroism analysis; type: nucleic-acid assay; details: Homo sapiens; summary of the method: as §1
[17] = test system: Quadruplex DNA; test: Binding affinity to telomeric Htg22 G-quadruplex DNA (unknown origin) assessed as fold increase in fluorescence signal at 5 uM under pH condition 7.4 by fluorescence method; type: nucleic-acid assay
Summary of the method: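 Ligand 5 μM with each nucleic acid at 15 μM in 10 mM Tris-HCl pH 7.4, 60 mM KCl; emission enhancement expressed as F/F0 against ligand without DNA.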

[18] = test system: Quadruplex DNA [UNDEFINED MUTATION]; test: Binding affinity to telomeric Htg24 G-quadruplex DNA G16T mutant (unknown origin) assessed as negative fluorescence signal at 5 uM under pH condition 7.4 by fluorescence titration analysis; type: nucleic-acid assay; details: Homo sapiens; summary of the method: as §2
[19] = biological target: DNA; test: Binding affinity to ds26 DNA (unknown origin) assessed as dissociation constant by isothermal titration calorimetric analysis; type: nucleic-acid assay; summary of the method: as §4
[20] = test system: Quadruplex DNA [UNDEFINED MUTATION]; test: Binding affinity to telomeric Htg24 G-quadruplex DNA T18G mutant (unknown origin) assessed as negative fluorescence signal at 5 uM under pH condition 7.4 by fluorescence titration analysis; type: nucleic-acid assay; details: Homo sapiens; summary of the method: as §3
[21] = test system: Quadruplex DNA [UNDEFINED MUTATION]; test: Binding affinity to telomeric Htg24 G-quadruplex DNA G23C mutant (unknown origin) assessed as fluorescence signal at 5 uM under pH condition 7.4 by fluorescence titration analysis; type: nucleic-acid assay; details: Homo sapiens; summary of the method: as §3
[22] = test system: Quadruplex DNA [UNDEFINED MUTATION]; test: Binding affinity to telomeric Htg24 G-quadruplex DNA G21A mutant (unknown origin) assessed as strong fluorescence signal at 5 uM under pH condition 7.4 by fluorescence titration analysis; type: nucleic-acid assay; details: Homo sapiens; summary of the method: as §2
[23] = test system: Quadruplex DNA [UNDEFINED MUTATION]; test: Effect on confirmation of telomeric Htg24 G-quadruplex DNA G16C mutant (unknown origin) assessed as parallel topology at 5 uM at pH 7.4 by circular dichroism analysis; type: nucleic-acid assay; details: Homo sapiens; summary of the method: as §1
[24] = test system: Quadruplex DNA [UNDEFINED MUTATION]; test: Binding affinity to telomeric Htg24 G-quadruplex DNA G15C mutant (unknown origin) assessed as fluorescence signal at 5 uM under pH condition 7.4 by fluorescence titration analysis; type: nucleic-acid assay; details: Homo sapiens
[25] = test system: Quadruplex DNA [UNDEFINED MUTATION]; test: Effect on confirmation of telomeric Htg24 G-quadruplex DNA G16A mutant (unknown origin) assessed as parallel topology at 5 uM at pH 7.4 by circular dichroism analysis; type: nucleic-acid assay; details: Homo sapiens; summary of the method: as §1

CN(C)c1ccc(/C=C/c2cc(/C=C3\Sc4ccccc4N3CCCN3CCOCC3)c3ccccc3[n+]2C)cc1.[I-]
Activity [1]: Active | Activity [2]: Active | Activity [3]: Active | Activity [4]: 642 nm | Activity [5]: Active | Activity [6]: Active | Kb [7]: 620000 M⁻¹ | IC50 [8]: 12800 nM | Drug uptake [9]: Not Active | Activity [10]: Active | Kd [11]: 710 nM | Activity [12]: Active | Activity [13]: Active | Activity [14]: Active | Activity [15]: 162 nm | Activity [16]: Active | fold change (FC) [17]: 120 | Activity [18]: Active | Kd [19]: 2970 nM | Activity [20]: Active | Activity [21]: inactive | Activity [22]: Active | Activity [23]: Active | Activity [24]: inactive | Activity [25]: Active

Reference: ChEMBL document CHEMBL4834396, “Molecular Recognition and Imaging of Human Telomeric G-Quadruplex DNA in Live Cells: A Systematic Advancement of Thiazole Orange Scaffold To Enhance Binding Specificity and Inhibition of Gene Expression” (J Med Chem, 2021)
